Compounds with a hit are over-represented: about 12% of the library has one in this group of screens.
Lmaj promast: Leishmania major promastigote growth inhibition; 9% of 200,000 active; inhibition, % at 10 µM; Leishmania major promastigotes, resazurin fluorescence viability; in the data active means inhibition above about 50%;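 further: promastigotes grown with compound for 44 hours at 28 °C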
Autophagy mod: autophagy modulation, high-content screen; MEF GFP-LC3 puncta imaging; test concentration mostly 10 µM; calls only at 10 µM (by protocol); 0.98% of 190,000 active; AID 463193;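 active means percentage of spot-positive cells more than 3 SD above its plate mean, without a fluorescence outlier flag or 80% toxicity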;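 further: spot-positive cell cutoff set from DMSO-treated cells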
CHOP inh: CHOP inhibition in unfolded protein response; inhibition, % at 10 µM; 3.8% of 220,000 active; CHO-K1 CHOP-promoter luciferase, tunicamycin-induced, 15-18 h;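 active means compounds that reduced the stress-induced luciferase reporter signal by more than about 70% of percent inhibition, limit read from the data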;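 further: 0% = tunicamycin plus vehicle and 100% = wells without tunicamycin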
b-catenin transl: alters nuclear translocation of beta-catenin in HeLa cells. AID 1665. 0.3% of 190,000 active. nuclear translocation activity, % at 5 µM. immunofluorescence imaging;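 active means nuclear translocation activity above 50% at 5 µM, with a well cell count of 50 or more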;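 further: per-cell ratio of nuclear to cytoplasmic median beta-catenin stain intensity; plate controls were DMSO negative control for no effect and GSK-3 inhibitor IX positive control for full effect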
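Assay system: human HeLa cells, native beta-catenin; doses: 5 µM primary, 0.02–20 µM confirmation; incubation: compound treatment 24 h, 37°C, 5% CO2; technique: fluorescence imaging of beta-catenin antibody stain plus DAPI; measure: % activation, nuclear-to-cytoplasmic median beta-catenin signal ratio per cell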
Dynein transport: dynein cargo transport inhibition; 3617.4 mouse cells, GR-EGFP nuclear translocation imaging; test concentration mostly 20 µM; stimulated with dexamethasone, 1 µM; hits give low values; z-score, hits read low; 0.47% of 220,000 active; AID 1381;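 active means plate z-score of nuclear minus cytoplasmic receptor signal below a set negative limit, without overly bright fluorescence or cell loss, cut at about -3.5 in these data, passing the limit was not always enough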;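 further: z-score of nuclear minus cytoplasmic ring GR-EGFP intensity difference per well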
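medium = tetracycline-free induction medium containing charcoal-stripped FBS | probe or stimulus = dexamethasone, 1.0 µM final | timing = 48 h induction, then 1 h compound, then 30 min agonist, 37 °C | detection = automated 10x imaging of fixed Hoechst-stained cells | read-out basis = nuclear versus cytoplasmic GR-EGFP signal, averaged per well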
MT stabilize HCS: microtubule stabilization, imaging screen; HeLa tubulin immunostaining HCS, 24 h; share of cells brighter than vehicle mean+2SD; AID 2205; % tubulin-high responders, % at 10 µM; 0.83% of 200,000 active;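 active means plate Z-score above 3 for both tubulin-high and condensed-nucleus cell shares, with cell loss under 80%, at 10 µM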;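 further: anti alpha tubulin signal scored within the nucleus-defined area of each cell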
Numbers without * were called inactive; i = inactive; · = not tested or not shown.

SMILES	Lmaj promast	Autophagy mod	CHOP inh	b-catenin transl	Dynein transport	MT stabilize HCS
Cc1cc(C)c(C(=O)CSc2n[nH]c(-c3ccncc3)n2)c(C)c1	97*	i	-11	-1	3	3
O=C(NCc1ccccc1)c1cccc(NC(=O)c2ccco2)c1	98*	i	18	-1	-1.2	3
Oc1ccc(N=Cc2cc(Br)c(N3CCOCC3)o2)cc1	67*	i	17	·	-0.67	1
CCS(=O)(=O)c1ccc2c(c1)N(S(C)(=O)=O)CC(C(=O)NN)O2 (centres undefined)	1	i	-4	-2	0.97	2
CCCC(=O)Nc1ccc(C(=O)NNC(=O)COc2ccc(Br)c(C)c2)cc1	-1	i	63	3	0.42	3
COc1ccccc1-c1cc(C(=O)Nc2cc(C)nn2-c2ccccc2)no1	-4	i	·	9	0.25	47*
O=C(O)c1cccc(-c2ccc(/C=N/NC(=O)C3COc4ccccc4O3)o2)c1 (centres undefined)	-10	i	-31	-1	0.29	2
COc1ccc(C(=O)NNc2ccccc2)cc1	92*	i	9	7	0.11	2
O=C(c1ccc(Cl)c(S(=O)(=O)N2CCCC2)c1)N1CCN(c2ncccn2)CC1	-2	i	2	1	0.58	2
Cc1c(Cl)c([N+](=O)[O-])nn1CC(=O)Nc1ccc2c(c1)OCO2	81*	i	31	·	-0.28	3
COc1cc(NC(=O)c2cc(C(C)C)on2)c(OC)cc1Cl	7	i	45	-2	0.54	2
COc1ccccc1N1CCN(C(=O)C(Sc2ccccc2)c2ccccc2)CC1 (centres undefined)	81*	i	52	5	-0.091	6
CSc1nsc(N/N=C/c2ccc3c(c2)OCO3)c1C#N	-7	i	76*	0	0.66	2
CCN(CC)P(=O)(Nc1cccc(C(F)(F)F)c1)c1ccc(N(C)C)cc1NC(=O)c1ccco1 (centres undefined)	91*	i	23	-2	0.058	5
Cc1cccn2c(=O)c3cc(C#N)c(=N)n(CCCN4CCOCC4)c3nc12	89*	i	·	·	-0.83	3
Cc1cc(N2CCN(C)CC2)nc2ccc(NC(=S)N3CCN(c4ccc(Cl)cc4)CC3)cc12	100*	i	-22	2	1.1	2
S=C1SCN(Cc2ccccn2)CN1Cc1ccco1	80*	i	-84	5	-2.1	10
Cc1ccc(SCCOCCN2CC(C)OC(C)C2)cc1 (centres undefined)	·	·	8	0	-0.22	·
O=C(CCl)Nc1cc(S(=O)(=O)N2CCCCCC2)ccc1Cl	99*	i	78*	15	-2.7	4
Cc1c(C(=O)COC(C)(C)C)[nH]c2ccccc12	0	i	7	-2	1.3	3
COc1cccc(NC(=O)CSc2nc3c(oc4ccccc43)c(=O)[nH]2)c1	47	i	11	-8	-0.65	3
Cc1ccc(NC(=O)CSc2nnnn2-c2ccc3c(c2)OCO3)cc1C	-2	i	92*	6	-0.059	3
Cc1ccc2ncnc(Nc3ccc(C)c(C)c3)c2c1	73*	i	17	·	-0.59	1
O=C(O)c1ccc2c(c1)N(Cc1ccccc1)C(=O)c1ccccc1S2=O (centres undefined)	-6	i	7	-2	0.9	3
Cc1ccc(C(=O)NNC(=O)c2cccc(S(=O)(=O)N3CCN(c4ccccc4)CC3)c2)cc1	-12	i	25	1	-0.67	3
COc1ccc(C)cc1-n1cnnn1	·	·	6	2	2	·
COc1ccc(S(=O)(=O)Nc2ccc3c(c2)CCC3)cc1	13	i	13	0	2.7	3
CC(=O)N(C)C(c1ccc(N(C)C)cc1)c1nnnn1-c1c(C)cccc1C (centres undefined)	-8	i	-16	-2	-0.85	2
CCOC(=O)C12CC1/C(=N/O)c1ccccc1O2 (centres undefined)	·	·	-22	·	·	·

Compound activity deposited in PubChem BioAssay by several laboratories.
